Experimental findings from ChEMBL document CHEMBL2046401, “Detailed structure-activity relationship of indolecarboxamides as H4 receptor ligands” (Eur J Med Chem, 2012) are described below.

For one data set, the target named is Histamine H4 receptor (Homo sapiens, UniProt Q9H3N8). Description: Displacement of [3H]histamine from human histamine H4 receptor expressed in HEK cells. In kind it is cell-based, HEK293. In general terms: Displacement assays read how much labelled ligand stays bound in the presence of the test substance.
The nature of data set [1]: Half life in human liver microsomes. In kind it is ADME, Microsome. For orientation: Microsomes from liver hold many membrane-bound enzymes, among them those of drug oxidation.
Data set [2] can be described thus: Half life in mouse liver microsomes. In kind it is ADME, Microsome.
A short description of data set [3]: Solubility of the compound at pH 6.8. In kind it is physicochemical. The settings on record: buffer. In short, it runs like this:
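Solubility determined by the DMSO solution precipitation method.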

The structures appear in SMILES notation. pKi: −log10 of the molar value. Converted amounts (≈) assume the structure as drawn.

Sequence of Histamine H4 receptor (Q9H3N8 whole entry): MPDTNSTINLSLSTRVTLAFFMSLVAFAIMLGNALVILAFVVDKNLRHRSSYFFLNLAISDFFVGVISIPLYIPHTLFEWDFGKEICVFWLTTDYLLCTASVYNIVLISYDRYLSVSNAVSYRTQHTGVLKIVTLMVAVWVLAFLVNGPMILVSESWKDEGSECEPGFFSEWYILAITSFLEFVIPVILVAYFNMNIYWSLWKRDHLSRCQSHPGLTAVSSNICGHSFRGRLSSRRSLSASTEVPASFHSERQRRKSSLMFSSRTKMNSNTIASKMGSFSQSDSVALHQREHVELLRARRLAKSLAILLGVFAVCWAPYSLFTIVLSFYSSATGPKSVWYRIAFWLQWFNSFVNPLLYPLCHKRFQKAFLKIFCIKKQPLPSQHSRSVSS

On to `Cc1ccc2[nH]c(C(=O)N3CCN(C)CC3)cc2c1`, for which the pKi (commonly the Ki on a negative log10 scale, so that one unit is a factor of ten) at Histamine H4 receptor is 7.30. The same measure, in the same setting: the figure for `COc1ccc2[nH]c(C(=O)N3CCN(C)CC3)cc2c1` is 6.00. With `CN1CCN(C(=O)c2cc3cc(O)ccc3[nH]2)CC1`, the pKi at Histamine H4 receptor is 7.60. Same read-out and setting: in the case of `CN1CCN(C(=O)c2cc3c(Cl)c(Cl)ccc3[nH]2)CC1` it was 8.20; in that of `Cc1cccc2cc(C(=O)N3CCN(C)CC3)[nH]c12`, 7.90; in that of `CN1CCN(C(=O)c2cc3cccc(N)c3[nH]2)CC1`, 7.80.

In the case of `COc1ccc2cc(C(=O)N3CCN(C)CC3)[nH]c2c1`, at Histamine H4 receptor, the pKi is 4.80. Compound `CN1CCN(C(=O)c2cc3cccnc3[nH]2)CC1` had a pKi at Histamine H4 receptor of 5.70. This pKi lies 0.90 log units higher than the previous one. Still for that read-out and setting: in the case of `CN1CCN(C(=O)c2cc3ccccc3s2)CC1` it was 5.60. On Histamine H4 receptor, `CN1CCN(C(=O)c2cc3cc(Cl)ccc3o2)CC1` gave a pKi of 6.60. The same measure, in the same setting: in the case of `CN1CCN(C(=O)c2cc3ncccc3[nH]2)CC1` it was 5.40. `CN1CCN(C(=O)c2cc3cnccc3[nH]2)CC1` gave a pKi at Histamine H4 receptor of 5.20. This pKi lies 0.20 log units lower than the previous one. With `CN1CCN(C(=O)c2cc3ccncc3[nH]2)CC1`, on Histamine H4 receptor, the pKi is 5.70. Turning to `CN1CCN(C(=O)c2cc3c(F)cccc3[nH]2)CC1`, the pKi on Histamine H4 receptor is 7.50. Compared with the last compound, the pKi is 1.80 log units higher.

As to `CN1CCN(C(=O)c2cc3c(Cl)cccc3[nH]2)CC1`, the pKi on Histamine H4 receptor was 7.50.

`COc1cccc2[nH]c(C(=O)N3CCN(C)CC3)cc12` showed a negative logarithm of the Ki (pKi) on Histamine H4 receptor of 6.00. The same measure, in the same setting: the figure for `CN1CCN(C(=O)c2cc3c(O)cccc3[nH]2)CC1` is 6.80; for `CN1CCN(C(=O)c2cc3c([N+](=O)[O-])cccc3[nH]2)CC1` it is 6.10; for `CN1CCN(C(=O)c2cc3c(N)cccc3[nH]2)CC1` it is 6.50. For `CC(=O)c1cccc2[nH]c(C(=O)N3CCN(C)CC3)cc12`, the pKi on Histamine H4 receptor was 5.30. `CN1CCN(C(=O)c2cc3cc([N+](=O)[O-])ccc3[nH]2)CC1` showed a pKi on Histamine H4 receptor of 7.10. Take `CC(=O)c1ccc2[nH]c(C(=O)N3CCN(C)CC3)cc2c1`: the pKi at Histamine H4 receptor is 4.90. Against the preceding compound, the pKi is 2.20 log units lower. On Histamine H4 receptor, `CN1CCN(C(=O)c2cc3ccc(Cl)cc3[nH]2)CC1` showed a pKi of 6.80. Consider `CN1CCN(C(=O)c2cc3ccc(O)cc3[nH]2)CC1`, for which, at Histamine H4 receptor, the pKi is 7.60. On the same count and under the same terms, the figure for `CN1CCN(C(=O)c2cc3ccc([N+](=O)[O-])cc3[nH]2)CC1` is 5.70; for `CN1CCN(C(=O)c2cc3ccc(N)cc3[nH]2)CC1` it is 7.10.

`CN1CCN(C(=O)c2cc3cccc(F)c3[nH]2)CC1` had a pKi on Histamine H4 receptor of 7.70. On the same count and under the same terms, in the case of `COc1cccc2cc(C(=O)N3CCN(C)CC3)[nH]c12` it was 5.60; in that of `CN1CCN(C(=O)c2cc3cccc([N+](=O)[O-])c3[nH]2)CC1`, 6.10. `CN1CCN(C(=O)c2cc3cccc(C(F)(F)F)c3[nH]2)CC1`: the pKi at Histamine H4 receptor was 6.00. This pKi and that of the compound before are within 0.2 log units of each other. In turn, `Cc1cccc2cc(C(=O)N3CCNCC3)[nH]c12` gave a pKi on Histamine H4 receptor of 7.40. `CN[C@@H]1CCN(C(=O)c2cc3cccc(C)c3[nH]2)C1` had a pKi at Histamine H4 receptor of 6.20. At Histamine H4 receptor, `CNC1CN(C(=O)c2cc3cccc(C)c3[nH]2)C1` gave a pKi of 6.40.

Regarding `Cc1cccc2cc(C(=O)N3CC(N4CCCC4)C3)[nH]c12`, on Histamine H4 receptor, the pKi was 7.10.

`CN1CCN(C(=O)c2cc3c(F)c(Cl)ccc3[nH]2)CC1` gave a pKi at Histamine H4 receptor of 8.20. Take `CN1CCN(C(=O)c2cc3cc(Cl)cc(F)c3[nH]2)CC1`: at Histamine H4 receptor, the pKi was 8.20. Regarding `Cc1cc(Cl)cc2cc(C(=O)N3CCN(C)CC3)[nH]c12`, the pKi on Histamine H4 receptor was 8.20. Also, the results for the half-life in data set [1] and in data set [2] were above 45 min and 2 min, respectively. Besides, the solubility (as a rule, the concentration that dissolves in the medium under given conditions) in data set [3] is 57 µg/mL (≈ 195 µM).

Regarding `CN1CCN(C(=O)c2cc3cc(Cl)cc(N)c3[nH]2)CC1`, the pKi on Histamine H4 receptor is 8.30. For the same compound, the results for the half-life in data set [1] and in data set [2] were 66 min and 14 min, respectively. Moreover, the solubility in data set [3] is 67 µg/mL (≈ 229 µM). `Cc1cc(Cl)cc2cc(C(=O)N3CCNCC3)[nH]c12`: at Histamine H4 receptor, the pKi is 7.90. In addition, the half-life (commonly the time needed for the level to fall by half in the phase considered) was above 90 min in data set [1] and 16 min in data set [2]. Besides, the solubility in data set [3] is 65 µg/mL (≈ 234 µM). For `CN[C@@H]1CCN(C(=O)c2cc3cc(Cl)cc(C)c3[nH]2)C1`, in that order: 6.60, above 90 min, 27 min and 59 µg/mL (≈ 202 µM). As to `CNC1CN(C(=O)c2cc3cc(Cl)cc(C)c3[nH]2)C1`, the pKi at Histamine H4 receptor was 6.70. Also, the half-life was above 90 min in data set [1] and 26 min in data set [2]. In addition, the solubility in data set [3] came to 51 µg/mL (≈ 184 µM). `Cc1cc(Cl)cc2cc(C(=O)N3CC(N4CCCC4)C3)[nH]c12` gave a pKi on Histamine H4 receptor of 7.50. In addition, the figures for the half-life in data set [1] and in data set [2] were above 90 min and 11 min, respectively. Moreover, in data set [3], the concentration in solution (solubility) came to 10 µg/mL (≈ 31.5 µM). With `CN1CCCN(C(=O)c2cc3cc(Cl)ccc3[nH]2)CC1`, the pKi on Histamine H4 receptor was 7.40.

Take `CN1CCCN(C(=O)c2cc3ccccc3[nH]2)CC1`: the pKi on Histamine H4 receptor was 6.40. For the compound `CN1CCCN(C(=O)c2cc3cccc(C(F)(F)F)c3[nH]2)CC1`, the pKi at Histamine H4 receptor was 5.30.

On to `CN1CCCN(C(=O)c2cc3c(F)cccc3[nH]2)CC1`, for which the pKi on Histamine H4 receptor is 6.60. The same measure, in the same setting: in the case of `COc1cccc2cc(C(=O)N3CCCN(C)CC3)[nH]c12` it was 4.80; in that of `CN1CCCN(C(=O)c2cc3cccc(F)c3[nH]2)CC1`, 6.40; in that of `Cc1cccc2cc(C(=O)N3CCCN(C)CC3)[nH]c12`, 5.80. In turn, `O=C(c1cc2cccc(F)c2[nH]1)N1CC(N2CCCC2)C1` showed a pKi on Histamine H4 receptor of 7.40. Compared with the last compound, the pKi is 1.60 log units higher. On Histamine H4 receptor, `O=C(c1cc2cccc(F)c2[nH]1)N1CCNCC1` gave a pKi of 7.00. With `CN[C@@H]1CCN(C(=O)c2cc3cccc(F)c3[nH]2)C1`, the negative logarithm of the Ki (pKi) on Histamine H4 receptor is 6.30. In the case of `CNC1CN(C(=O)c2cc3cccc(F)c3[nH]2)C1`, at Histamine H4 receptor, the pKi was 6.40. `O=C(c1cc2cc(Cl)ccc2[nH]1)N1CC(N2CCCC2)C1`: the pKi on Histamine H4 receptor is 8.00. `O=C(c1cc2cc(Cl)ccc2[nH]1)N1CCCNCC1` showed a pKi at Histamine H4 receptor of 7.20.

For `CN1CCCN(C(=O)c2cc3cc(Cl)cc(F)c3[nH]2)CC1`, the negative logarithm of the Ki (pKi) on Histamine H4 receptor is 7.20.

As to `CN1CCCN(C(=O)c2cc3c(F)c(Cl)ccc3[nH]2)CC1`, on Histamine H4 receptor, the pKi is 7.50. Against the preceding compound, the pKi is 0.30 log units higher. Compound `O=C(c1cc2cc(Cl)cc(F)c2[nH]1)N1CC(N2CCCC2)C1` showed a pKi at Histamine H4 receptor of 7.80. Consider `CNC1CN(C(=O)c2cc3cc(Cl)cc(F)c3[nH]2)C1`, for which the pKi on Histamine H4 receptor was 7.00. Still for that read-out and setting: in the case of `CN[C@@H]1CCN(C(=O)c2cc3cc(Cl)cc(F)c3[nH]2)C1` it was 6.60; in that of `O=C(c1cc2cc(Cl)cc(F)c2[nH]1)N1CCNCC1`, 7.70; in that of `CN1CCN(C(=O)c2cc3cc(Cl)cc([N+](=O)[O-])c3[nH]2)CC1`, 6.40. The same measure, in the same setting: in the case of `Cc1ccc(F)c2cc(C(=O)N3CCN(C)CC3)[nH]c12` it was 7.40; in that of `CN1CCN(C(=O)c2cc3c(F)ccc(F)c3[nH]2)CC1`, 7.10. On Histamine H4 receptor, `CN1CCN(C(=O)c2cc3cccc(Cl)c3[nH]2)CC1` showed a pKi of 7.70. Compound `CN1CCN(C(=O)c2cc3cc(F)ccc3[nH]2)CC1` had a pKi on Histamine H4 receptor of 7.80. Turning to `O=C(c1cc2cc(Cl)ccc2[nH]1)N1CCNCC1`, the pKi at Histamine H4 receptor is 7.90.
